Results from ChEMBL document CHEMBL1122488, “synthesis and antitumor activity of 2-deoxyribofuranosides of 3-deazaguanine” (1983).
Each block holds one compound with its values, some of them ahead of it.

Assays:
Assay type in all cases: functional
[1] = tested on: L1210; test: Effective dose that produced 50% inhibition of L1210 Leukemia cell growth in culture; conditions: Mus musculus, read-out: ED50 (the source's name)
Outline: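 The value is the drug concentration in the culture medium that gave 50% inhibition of L1210 leukemia cell growth, relative to untreated controls, after a 48-h incubation. Results are mean ± standard error.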

[2] = tested on: Mus musculus; test: Tumor weight on day 17 of C3H mammary adenocarcinoma 16/C in B6C3F1 female mice at 80 mg/kg by subcutaneous administration; conditions: route intraperitoneal, in the assay text read “intraperitoneal administration” for “subcutaneous administration”
Outline: (§1)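 C3H mammary adenocarcinoma 16/C, lung-passed in C3H female mice. Freshly harvested 2- to 4-mm3 fragments were implanted subcutaneously into 18- to 20-g B6C3F1 females on day 0, and the mice were randomized the next day. Drugs were dissolved in 0.2 M phosphate buffer and given ip once daily on days 1-9; controls received 0.2 mL buffer. Tumor weight was estimated from caliper length and width by […].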

[3] = tested on: Mus musculus; test: Percentage growth inhibition of mammary adenocarcinoma 16/C in B6C3F1 female mice at 40 mg/kg dose […]; conditions: sc; outline: as §1
[4] = tested on: Mus musculus; test: Percentage growth inhibition of mammary adenocarcinoma 16/C in B6C3F1 female mice at 80 mg/kg dose […]; conditions: sc; outline: as §1
[5] = tested on: Mus musculus; test: Change in weight on day 9 of mammary adenocarcinoma 16/C in B6C3F1 female mice at 40 mg/kg […]; outline: as §1
[6] = tested on: Mus musculus; test: Change in weight on day 9 of mammary adenocarcinoma 16/C in B6C3F1 female mice at 80 mg/kg […]; outline: as §1
[7] = tested on: Mus musculus; test: Animals with palpable tumors on day 17 at 40 mg/kg by subcutaneous administration in B6C3F1 female mice; 6/6; conditions: route intraperitoneal, in the assay text read “intraperitoneal administration” for “subcutaneous administration”; outline: as §1
[8] = tested on: Mus musculus; test: Animals with palpable tumors on day 17 at 80 mg/kg by subcutaneous administration in B6C3F1 female mice; 6/6; conditions: route intraperitoneal, in the assay text read “intraperitoneal administration” for “subcutaneous administration”; outline: as §1
[9] = tested on: Mus musculus; test: Tumor weight on day 17 of C3H mammary adenocarcinoma 16/C in B6C3F1 female mice at 40 mg/kg […]; outline: as §1
[10] = tested on: Mus musculus; test: Percentage growth inhibition of mammary adenocarcinoma 16/C in B6C3F1 female mice at the dose of 100 mg/kg by subcutaneous administration; conditions: ip, in the assay text read “intraperitoneal administration” for “subcutaneous administration”; outline: as §1
[11] = tested on: Mus musculus; test: Tumor weight of C3H mammary adenocarcinoma 16/C in B6C3F1 female mice at 100 mg/kg by subcutaneous administration on day 17; conditions: route intraperitoneal, in the assay text read “intraperitoneal administration” for “subcutaneous administration”; outline: as §1
[12] = tested on: Mus musculus; test: Tumor weight of C3H mammary adenocarcinoma 16/C in B6C3F1 female mice at 50 mg/kg by subcutaneous administration on day 17; conditions: route intraperitoneal, in the assay text read “intraperitoneal administration” for “subcutaneous administration”; outline: as §1
[13] = tested on: Mus musculus; test: Change in weight of mammary adenocarcinoma 16/C in B6C3F1 female mice at 100 mg/kg […] on day 9; outline: as §1
[14] = tested on: Mus musculus; test: Change in weight of mammary adenocarcinoma 16/C in B6C3F1 female mice at 50 mg/kg […] on day 9; outline: as §1
[15] = tested on: Mus musculus; test: Animals with palpable tumors on day 17 at the dose of 100 mg/kg by […] in 6 B6C3F1 female mice; 6/6 animals were with palpable tumors.; outline: as §1
[16] = tested on: Mus musculus; test: Animals with palpable tumors on day 17 at the dose of 50 mg/kg by […] in 6 B6C3F1 female mice; 6/6 animals were with palpable tumors.; outline: as §1
[17] = tested on: Mus musculus; test: Percentage growth inhibition of mammary adenocarcinoma 16/C in B6C3F1 female mice at the dose of 50 mg/kg by subcutaneous administration; conditions: ip, in the assay text read “intraperitoneal administration” for “subcutaneous administration”; outline: as §1
[18] = organism: Mus musculus; test: Percentage growth inhibition of mammary adenocarcinoma 16/C in B6C3F1 female mice; outline: as §1
[19] = tested on: Mus musculus; test: Tumor weight of C3H mammary adenocarcinoma 16/C in B6C3F1 female mice at 80 mg/kg by subcutaneous administration on day 17; conditions: route intraperitoneal, in the assay text read “intraperitoneal administration” for “subcutaneous administration”; outline: as §1
[20] = tested on: Mus musculus; test: Change in weight of mammary adenocarcinoma 16/C in B6C3F1 female mice by subcutaneous administration on day 9; outline: as §1
[21] = tested on: Mus musculus; test: Animals with palpable tumors on day 17 after subcutaneous administration in 6 B6C3F1 female mice; 5/6 animals were with palpable tumors.; conditions: in the assay text read “intraperitoneal administration” for “subcutaneous administration”; outline: as §1

SMILES: Nc1cc2ncn([C@H]3C[C@H](O)[C@@H](CO)O3)c2c(O)n1
EC50 [1]: 950 µM
inhibition in vivo at 100 mg/kg [10]: 2.8%
Tumor weight [11]: 3.5 g
Tumor weight [12]: 2.95 g
Delta weight [13]: 0.95
Delta weight [14]: 0.72
Animals with palpable tumor [15]: 6
Animals with palpable tumor [16]: 6
inhibition in vivo at 50 mg/kg [17]: 18.1%

SMILES: Nc1cc2ncn([C@@H]3O[C@H](CO)[C@@H](O)[C@H]3O)c2c(=O)[nH]1
EC50 [1]: 750 µM

SMILES: Nc1cc2[nH]cnc2c(=O)[nH]1 [DEZAGUANINE]
EC50 [1]: 11 µM
Inhibition [18]: 93.1%
Tumor weight [19]: 0.25 g
Delta weight [20]: 0.06
Animals with palpable tumor [21]: 5

Compounds with a lower EC50 [1], results first:

EC50 [1]: 9 µM
SMILES: Nc1cc2c(ncn2[C@H]2C[C@H](O)[C@@H](CO)O2)c(O)n1
Tumor weight [2]: 1.09 g
inhibition in vivo at 40 mg/kg [3]: 25%
inhibition in vivo at 80 mg/kg [4]: 69.7%
Delta weight [5]: 0.58
Delta weight [6]: 1.2
Animals with palpable tumor [7]: 6
Animals with palpable tumor [8]: 6
Tumor weight [9]: 2.7 g

EC50 [1]: 7 µM
SMILES: Nc1cc2c(ncn2[C@@H]2O[C@H](CO)[C@@H](O)[C@H]2O)c(=O)[nH]1
